Cneo AK release = Cryptococcus neoformans cell lysis inducers, primary screen, AK release luminescence, single concentration. C. neoformans lysis, adenylate kinase release luminescence, 4 h; normalised: neutral wells 0, clomiphene wells 100. lysis activity, % at 15 µM. 360,000 compounds, 0.2% hits. AID 651654, 2012;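 active = mean lysis activity across replicates of at least 80%, whatever share of replicates individually reach that level; inactive = mean lysis activity below 80%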
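Test system: log-phase Cryptococcus neoformans yeast cells; Quantity: yeast cell density of 5 × 10^6 cells/mL; Buffer or medium: YPD; Doses: single compound concentration per well; Timing: 4 h at 37 °C static, read 1 h later; Measured by: AK luminescence; Read-out basis: lysis from increased AK signal; Control set: Clomiphene as positive control.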
S100A4 MyoIIA = inhibitors of S100A4-myosin IIA peptide binding, primary screen, biochemical, fluorescence polarization, TAMRA-MyoIIA peptide; Protein S100-A4 (Homo sapiens), P26447; inhibition, % at 10.7 µM; 360,000 compounds, 0.14% hits; AID 652163, 2013;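 active = mean inhibition of at least 70% across replicates, with every replicate also reaching that level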
Target sequence (P26447 whole entry, looked up): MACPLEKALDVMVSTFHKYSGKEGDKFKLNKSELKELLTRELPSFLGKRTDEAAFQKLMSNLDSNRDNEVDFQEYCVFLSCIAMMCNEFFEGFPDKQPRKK
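Test system – S100A4 monomer (human) · Compound – single-point compound testing · Schedule – 5 min incubation before reading · Probe or stimulus – TAMRA-labelled myosin IIA heavy-chain peptide probe, 5 nM · Benchmarks – neutral control DMSO, positive control TFP · Medium – Calcium-containing HEPES buffer, pH 7.2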
PGC1a acetyl inh = inhibitors of PGC1a acetylation signal, primary screen, cell-based, U2OS, AlphaScreen, inhibitor mode. AlphaScreen anti-acetyl-lysine; with virally co-expressed GCN5 acetyltransferase. AID 651687, 2012. inhibition, % at 15.6 µM. 350,000 compounds, 0.17% hits;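 active = every replicate shows inhibition of at least 40%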
C2C12 statin = suppressors of statin myotoxicity in C2C12 myotubes, primary screen, cell-based, single point, plate reader | C2C12 myotubes + simvastatin, ATP luminescence, 48 h; scaled: DMSO 0, geranylgeraniol control 100 | rescue of ATP level, % at 7.49 µM | 330,000 compounds, 0.78% hits | AID 602340, 2012;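 active = mean ATP rescue above about 67%, or every replicate alone reaching that limit, limit read from the data, passing the limit was not always enough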;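 note: myotubes were challenged with 10 µM simvastatin during compound exposure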
SIRT5 block = SIRT5 desuccinylase inhibitors, primary screen, biochemical, fluorescence imaging, single point, set 5. Purified SirT5, succinyl-peptide AMC, trypsin-coupled fluorescence. inhibition, % at 15 µM. 330,000 compounds, 1.1% hits; in the data active = inhibition above about 15%
Target sequence (Q9NXA8 whole entry, looked up): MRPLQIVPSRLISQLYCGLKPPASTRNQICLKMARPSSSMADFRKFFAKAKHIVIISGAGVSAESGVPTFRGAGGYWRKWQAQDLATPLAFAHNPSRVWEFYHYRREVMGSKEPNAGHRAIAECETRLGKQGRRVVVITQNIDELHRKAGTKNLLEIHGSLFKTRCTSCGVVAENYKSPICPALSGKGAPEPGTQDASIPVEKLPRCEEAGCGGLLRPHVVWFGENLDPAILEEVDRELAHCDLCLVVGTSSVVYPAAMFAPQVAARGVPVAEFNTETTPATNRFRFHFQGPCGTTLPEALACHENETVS
rRNA inh HTS = reduced GFP signal of wild-type E. coli, primary screen, bacterial rRNA inhibitor project, GFP/RFP fluorescence, OD600, single point; E. coli WT GFP vs humanized-ribosome RFP mutants, 24 h; active compounds read low; DMSO median 0, no signal -100; 350,000 compounds, 1.6% hits; GFP signal change (wild-type ribosome), % (no concentration beside the values);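 active = significant combined selectivity score with lowered wild-type GFP, culture density cut under 30%, mutant RFP and density less affected; inactive = any of these conditions unmet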
Of the large screens only hits and unclear results are named; the others gave an inactive call. Compounds with a hit are over-represented: about 3% of the library has one in this group of screens.

CCN(CC)S(=O)(=O)c1cccc(C(=O)NC(C(=O)NC2=NCCS2)C(C)C)c1 (stereo not drawn)	C2C12 statin 81 (no result: S100A4 MyoIIA, SIRT5 block, rRNA inh HTS)
O=C(O)C1=C2C(=O)Nc3cccc(c32)C2(C1)C(=O)Nc1ccccc12 (stereo not drawn)	SIRT5 block 35
COCC(=O)N(C)C[C@@H]1Oc2ncc(C#CCC3CCCC3)cc2C(=O)N([C@H](C)CO)C[C@H]1C	Cneo AK release 87
COc1ccc(NC(=O)Cn2nc3n(c2=S)CCC3)cc1	C2C12 statin 100 (no result: S100A4 MyoIIA, SIRT5 block, rRNA inh HTS)
CCN1CCN(c2ccc(S(=O)(=O)N3CCCCC3)cc2NC(=O)/C=C/c2ccc(F)cc2)CC1	none (no result: PGC1a acetyl inh)
FC(F)Oc1ccc(NC(=S)Nc2ccc3cn[nH]c3c2)cc1	rRNA inh HTS -25 (no result: C2C12 statin)
CN(C)CCCN(C(=O)c1ccc2c(c1)OCCO2)c1nc2ccc(Cl)cc2s1	rRNA inh HTS -46 (no result: PGC1a acetyl inh)
C[C@@H]1CCCCO[C@H](CN(C)S(=O)(=O)c2ccc(Cl)cc2)[C@H](C)CN([C@@H](C)CO)C(=O)c2cc(NS(=O)(=O)c3ccccc3)ccc2O1	SIRT5 block 16 (no result: Cneo AK release, C2C12 statin)
COc1cc(CC(NC(C)=O)C(=O)NC2CCN(C(=O)Nc3ccccc3C)CC2)cc(OC)c1 (stereo not drawn)	SIRT5 block 17 (no result: PGC1a acetyl inh)
CC(C)NC(=O)NCC[C@@H]1CC[C@H](NS(=O)(=O)c2ccccc2)[C@@H](CO)O1	none (no result: Cneo AK release, C2C12 statin)
C=C1C(=O)C23CCC4C(C)(C(=O)OC)CCCC4(C)C2CCC1(O)C3 (stereo not drawn)	PGC1a acetyl inh 76 (no result: Cneo AK release, C2C12 statin, SIRT5 block)
COc1cc2c(oc(=O)c3cc(C)cc(OC)c32)c2c(C3OC(C)C(O)C(C)(O)C3O)ccc(O)c12 (stereo not drawn)	SIRT5 block 18.6 (no result: Cneo AK release, C2C12 statin)
O=C(NCC1CC1)[C@@H]1[C@@H](CO)[C@@H]2Cn3c(ccc(-c4ccccc4)c3=O)[C@@H]2N1CC1CC1	none
O=C(O)c1csc(N/N=C/c2ccc(Br)cc2)n1	rRNA inh HTS -28 (no result: Cneo AK release, C2C12 statin)
O=C(Nc1nc(=O)c2ccccc2s1)c1ccc(Cl)cc1	C2C12 statin 80 (no result: S100A4 MyoIIA, SIRT5 block, rRNA inh HTS)
CN1CCN(C(=O)C2CCN(c3ncc(C(F)(F)F)cc3Cl)CC2)CC1	SIRT5 block 37.4 (no result: Cneo AK release)
CCOC(=O)N1CCN(C(=O)c2oc3ccc(S(=O)(=O)N4CCOCC4)cc3c2C)CC1	C2C12 statin 95 (no result: S100A4 MyoIIA, SIRT5 block, rRNA inh HTS)
CC(C)NC(=O)NCC[C@H]1CC[C@@H](NC(=O)Nc2ccccc2)[C@@H](CO)O1	none
C[C@@H]1CN([C@H](C)CO)C(=O)c2c(c3ccccc3n2C)-c2ccccc2CO[C@@H]1CN(C)S(=O)(=O)c1ccccc1	none
CCCN(CC(=O)Nc1ccccc1C)C(=O)c1ccc(S(=O)(=O)N2CCCCCC2)cc1	none (no result: C2C12 statin)
Cc1noc(C)c1S(=O)(=O)Nc1ccc2c(c1)CC(=O)N([C@H](C)CO)C[C@@H](C)[C@@H](CN(C)S(=O)(=O)c1ccc(Cl)cc1)O2	none
N#C[C@@H]1[C@H](c2ccccc2C2=CCCCC2)[C@H](CO)N1C(=O)NC1CCCC1	S100A4 MyoIIA 131 (no result: Cneo AK release, C2C12 statin)
O=C1C2CC=CCC2C(=O)N1Cc1ccccc1 (stereo not drawn)	none
CCCNC(=O)Nc1ccc2c(c1)OC[C@H](C)N(Cc1ccncc1)C[C@@H](C)[C@@H](OC)CN(C)C2=O	none
Cc1cc(-c2nnc(SCC(=O)Nc3nc(-c4ccccc4)cs3)o2)no1	none (no result: C2C12 statin)
CN(C)CCN(C(=O)c1cccc(Cl)c1)c1nc2c(Cl)cccc2s1	none (no result: S100A4 MyoIIA, SIRT5 block, rRNA inh HTS)
Cc1ccc(S(=O)(=O)N2[C@@H](c3ccc(C(C)(C)C)cc3)C(C(=O)O)=CC[C@H]2c2ccc(Cl)c(Cl)c2)cc1	SIRT5 block 16
O=C(NCC[C@@H]1CC[C@@H](NS(=O)(=O)c2cccc(F)c2)[C@H](CO)O1)C1CCCC1	none
O=C(COc1ccc(Cl)cc1)Nc1ncc([N+](=O)[O-])s1	rRNA inh HTS -23.8 (no result: Cneo AK release, C2C12 statin)
CCC(=O)N[C@@H]1C=C[C@H](CC(=O)NCC2CCCCC2)O[C@@H]1CO	none
COc1ccc(C(=O)C(CN2CCOCC2)c2ccccc2)cc1F (stereo not drawn)	PGC1a acetyl inh 114 (no result: Cneo AK release, S100A4 MyoIIA, SIRT5 block, rRNA inh HTS)
COc1ccc(Nc2nc3ccc(OC)cc3s2)cc1	SIRT5 block 16, rRNA inh HTS -26 (no result: Cneo AK release, C2C12 statin)
COc1ccc(S(=O)(=O)N(C)C[C@@H]2Oc3cc(C#CC4CCCCC4)ccc3S(=O)(=O)N([C@@H](C)CO)C[C@@H]2C)cc1	none
O=C(Nc1ccnn1C1CCN(C(=O)c2cccc(C(F)(F)F)c2)CC1)C1CC1	none
O=C(C1CCC1)N1CC2(C1)[C@H](c1ccccc1)[C@@H](CO)N2CC1CCCC1	none (no result: Cneo AK release, PGC1a acetyl inh, C2C12 statin)
COc1cccc(NC(=O)N[C@@H]2C=C[C@@H](CC(=O)NCc3ccccn3)O[C@@H]2CO)c1	none
C[C@H]1CN([C@@H](C)CO)C(=O)c2cccc(NC(=O)c3nc4ccccc4s3)c2O[C@H]1CN(C)Cc1ccccc1	none (no result: PGC1a acetyl inh)
Cc1ccc(C(=O)Nc2cc(Cl)ccc2-n2cncn2)s1	none (no result: Cneo AK release, PGC1a acetyl inh)
CCNC(=O)C[C@H]1CC[C@H]2[C@@H](COC[C@@H](O)CN2C(=O)Nc2ccc(Cl)c(Cl)c2)O1	none
CO[C@@H]1CN(C)C(=O)c2ccc(NC(=O)C3CC3)cc2OC[C@H](C)N(CCc2ccccc2)C[C@H]1C	none (no result: Cneo AK release, C2C12 statin)
COc1ccc(CC(=O)Nc2nc(-c3ccc(F)c(F)c3)cs2)cc1	none
O=C(c1ccco1)N1CCCN(Cc2nc(-c3cccs3)no2)CC1	SIRT5 block 21 (no result: Cneo AK release, PGC1a acetyl inh, C2C12 statin)
Cn1c(=O)c([N+](=O)[O-])c(NCCc2ccccc2)c2ccccc21	none (no result: S100A4 MyoIIA, C2C12 statin, SIRT5 block, rRNA inh HTS)
CCO/C=C1/C(=O)N(c2ccccc2OC)C(=O)c2ccccc21	none
O=C(O)Cc1c[nH]c2cccc(O)c12	SIRT5 block 33
COc1ccc(NC(=O)N[C@H]2CC[C@H](CC(=O)NCc3ccccn3)O[C@H]2CO)cc1	none
CN(C)CC(=O)Nc1ccc2c(c1)[C@@H]1C[C@H](CC(=O)NCc3ccccc3F)O[C@@H](CO)[C@@H]1O2	none (no result: S100A4 MyoIIA, SIRT5 block)
CC(=O)n1cc(/C=N/NC(=O)c2cccc(O)c2)c2ccccc21	rRNA inh HTS -23
CC(C)N=Cc1c(O)[nH]c2ccccc12	C2C12 statin 83 (no result: S100A4 MyoIIA, SIRT5 block, rRNA inh HTS)

Source: PubChem (Broad Institute)
